High-throughput results from PubChem.
XBP1 UPR activ: adaptive UPR (XBP1) activation; CHO-XBP1 luciferase reporter, IRE1-XBP1 UPR activation, luminescence; percent of tunicamycin response, DMSO as zero; 330,000 tested, 0.33% active; activation, % at 20 µM;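 active means versus positive control, 20 µM dose yields 30% or more activation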
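Material: CHO cell line with stable XBP1 luciferase reporter; schedule: 16-18 h cell attachment at 37 °C, then 6 h compound exposure; signal: glow luminescence from Steady-Glo reagent; medium: serum-containing F12 medium, 10% FBS; benchmarks: tunicamycin 10 µg/mL and vehicle-only wells; read-out: percent activation relative to tunicamycin reference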
Beta2AR agonist: human beta-2 adrenergic receptor agonism by FAP | 340,000 tested, 0.43% active | AID 504454 | P07550 | response, % (test concentration not listed) | Am2.2-beta2AR cells, FAP receptor internalization, flow cytometry;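 active means response above a set limit, near 3 SD of response in nonfluorescent compounds, cut at about 42% in these data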
Target sequence (P07550 whole entry, looked up): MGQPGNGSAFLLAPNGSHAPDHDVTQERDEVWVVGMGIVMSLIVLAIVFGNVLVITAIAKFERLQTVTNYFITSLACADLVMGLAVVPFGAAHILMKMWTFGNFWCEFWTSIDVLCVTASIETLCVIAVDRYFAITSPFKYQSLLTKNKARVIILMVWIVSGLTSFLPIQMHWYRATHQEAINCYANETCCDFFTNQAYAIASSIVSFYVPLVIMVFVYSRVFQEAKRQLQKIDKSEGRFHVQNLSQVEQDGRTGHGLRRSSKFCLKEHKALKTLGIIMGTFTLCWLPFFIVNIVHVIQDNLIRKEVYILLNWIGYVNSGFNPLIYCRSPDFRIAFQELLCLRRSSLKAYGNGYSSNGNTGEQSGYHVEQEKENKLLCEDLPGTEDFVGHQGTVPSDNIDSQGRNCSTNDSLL
UPR CHOP act: activators of apoptotic arm of unfolded protein response (CHOP); CHO-CHOP luciferase reporter, UPR activation, luminescence; percent of tunicamycin response over DMSO baseline; activation, % at 10 µM; 330,000 tested, 0.34% active; AID 449763;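 active means at 10 µM dose, activation of 40% or more, normalized to positive control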
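Assay system: CHO cells with stable CHOP pathway luciferase reporter; Buffer or medium: F12 plus 10% serum; Times: 16-18 h cell attachment, then 6 h compound exposure, 37 °C; Signal: luciferase luminescence; Read-out basis: percent activation relative to tunicamycin control; Control set: tunicamycin high control, DMSO low control.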
T cell HTS: T cell immune modulators affecting CD8 T cell-vesicle binding. 2C CD8+ T cell-vesicle binding, flow cytometry; hits give low values. response (vesicle binding), % at 7 µM. 330,000 tested, 0.068% active;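 active means response, share of CD8 T cells binding vesicles, and their 90th percentile fluorescence all below set limits, cut at about 80% in these data, passing the limit was not always enough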;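 further: values below 100% mean blocked vesicle binding to the CD8+ T cells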
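Read-out – percent CD8+ FL2 mean versus row control · System – murine 2C transgenic CD8+ T lymphocytes · Times – 1.5 h cell–vesicle binding at 37 °C, then 20 min icy labelling · Control set – naked vesicles low, QL9 vesicles with vehicle high · Detection – cytometric PE anti-B7-1 and Alexa647 anti-CD8 signals after 1% paraformaldehyde fixation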
XBP1 UPR conf: adaptive UPR (XBP1) activation, confirmed | AID 485299 | shares compounds with XBP1 UPR activ | 1,000 tested, 63% active | CHO-XBP1 IRE1-XBP1 luciferase reporter, luminescence | activation, % at 20 µM;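 active means reporter signal at least 30% of the positive control's activation in two or more of four replicate wells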
Each line names hits and unclear results; the compound was inactive in the other large screens (follow-up assays come after a bar, where shown). An excerpt weighted towards active compounds, which were near 1% of everything screened.

CCS(=O)(=O)CCSc1nc2ccccc2s1	none
CCN(CC)S(=O)(=O)c1ccc2c(c1)C(=NO)c1cc(S(=O)(=O)N(CC)CC)ccc1-2	XBP1 UPR activ 52 | XBP1 UPR conf 79
CC(C)(C)c1ccc(-c2nnc(SC3CCOC3=O)n2Cc2ccccc2)cc1 (stereo unspecified)	none
Cc1ccc(Cl)cc1N1CCN(Cc2nc3c(c(=O)[nH]c(=O)n3C)n2CCc2ccccc2)CC1	XBP1 UPR activ 46 | XBP1 UPR conf 55
COc1ccc(OC)c(NC(=S)N2CCCC2)c1	none
COc1ccc(OC)c(NC(=O)c2nc(S(=O)(=O)Cc3ccccc3)ncc2Cl)c1	none
Cc1cc(C)cc(NCc2cc(=O)oc3cc(-c4ccccc4)c(O)cc23)c1	none
CCCn1c(SCC(=O)NC(=O)NCc2ccccc2)n[nH]c1=O	none
COc1ccc(-c2csc(NC(=S)NC(=O)/C=C/c3ccco3)n2)cc1Br	XBP1 UPR activ 202 | XBP1 UPR conf 201
Cc1ccc(NC(=O)c2c(C)nc3sc(C(=O)NC4CCCC4)c(N)c3c2-c2ccco2)c(C)c1	XBP1 UPR activ 63 | XBP1 UPR conf 105
Cc1cccc(NC(=O)c2nc[nH]c2C(=O)Nc2ccccc2[N+](=O)[O-])c1	XBP1 UPR activ 30 | XBP1 UPR conf 42
CCOC(=O)/C=c1\s/c(=C\c2ccc(C(F)(F)F)cc2)c(=O)n1CC(=O)NCc1ccco1	none
CCc1nc2ccccc2c(C(=O)OCC(=O)Nc2cccc(S(=O)(=O)NC3=NCCCCC3)c2)c1C	none
Cc1nc(CNC(=O)C2CCC(=O)N(Cc3cccc(F)c3)C2)sc1C (stereo unspecified)	none
C(=N\Nc1nc2ccccc2s1)/c1ccc2c(c1)OCO2	none
CN(C(=O)N1CCN(c2ccccn2)CC1)c1ccccc1	none
O=C1c2oc3ccc(F)cc3c(=O)c2C(c2ccc(F)cc2)N1CCCN1CCOCC1 (stereo unspecified)	none
CC(=O)Nc1ccc(-c2cc(-c3ccc(NC(C)=O)cc3)nc(-c3ccccc3)n2)cc1	XBP1 UPR activ 46 | XBP1 UPR conf inactive
O=[N+]([O-])c1ccc(-c2nc(Nc3cccc(O)c3)c3ccccc3n2)cc1	XBP1 UPR activ 34 (no result: T cell HTS) | XBP1 UPR conf inactive
Oc1ccc2ccccc2c1C=Nc1ccccc1-c1nc2ccccc2[nH]1	XBP1 UPR activ 37 | XBP1 UPR conf inactive
CN(C)CC/C=C1\c2ccc(F)cc2Sc2cc(F)c(Cl)cc21	XBP1 UPR activ 86 | XBP1 UPR conf 122
Cc1ccc(-c2nn(CC(=O)NCc3cc(-c4nn(C)c(=O)c5ccccc45)ccc3C)c(=O)c3ccccc23)cc1	XBP1 UPR activ 81 | XBP1 UPR conf 61
CCn1c(=O)cc(C(=O)OC)sc1=Nc1ccc(F)c(F)c1	none
O=C1C(Nc2ccccc2)=C2CCCC=C2N1c1ccccc1	none
COc1cccc2cc(C(=O)Nc3cc(C)cc(C)c3)/c(=N/NS(=O)(=O)c3ccccc3)oc12	XBP1 UPR activ 240 | XBP1 UPR conf inactive
CCOc1cc(/C=N/Nc2nc(C)cc(=O)[nH]2)ccc1O	none
N=c1n(CCO)c2ccccc2n1Cc1ccc(Cl)cc1	none
O=C1CC(c2ccc(Cl)cc2)Oc2ccc(Cl)cc21 (stereo unspecified)	none (no result: XBP1 UPR activ, UPR CHOP act, T cell HTS)
Cc1ccc(NC(=O)c2cc(S(=O)(=O)N(C)C)ccc2N2CCCC2)cc1F	XBP1 UPR activ 39 | XBP1 UPR conf 64
CCOC(=O)c1nnc(-c2ccccc2)nc1Sc1c(Cl)cccc1Cl	XBP1 UPR activ 47 | XBP1 UPR conf 97
COc1ccc(-c2nnc(SCC(=O)Nc3sc4c(c3C#N)CCCC4)n2-c2ccccc2)cc1	XBP1 UPR activ 35 | XBP1 UPR conf 61
Cc1ccccc1NC(=O)Nc1nnc(Cc2ccc([N+](=O)[O-])cc2)s1	XBP1 UPR activ 73 | XBP1 UPR conf inactive
CC1CN(C(=O)[C@@H]2CCCN2S(=O)(=O)c2ccc(Cl)cc2)CC(C)O1 (stereo partly specified)	none (no result: XBP1 UPR activ, UPR CHOP act, T cell HTS)
O=C(Cn1c2ccc(F)cc2c2nc3n(c(=O)c21)CCS3)Nc1ccc(Cl)cc1F	XBP1 UPR activ 82 | XBP1 UPR conf 34
O=C(N=Nc1c(O)n(Cc2ccccc2)c2ccccc12)c1ccc(O)cc1	none
COc1cc2c(cc1NC(=S)NC(=O)/C=C/c1ccc(OC)c(OC)c1)oc1ccccc12	none (no result: XBP1 UPR activ, UPR CHOP act, T cell HTS)
O=[N+]([O-])c1ccc(N/N=C/c2ccc(OCc3cccc4ccccc34)cc2)nc1	XBP1 UPR activ 74 | XBP1 UPR conf 34
CCCc1n[nH]c(=O)c2c1nnn2Cc1ccccc1F	none
Cc1ccc2c(Cl)cc(Cl)c(OCC(=O)NC3CCS(=O)(=O)C3)c2n1 (stereo unspecified)	none
COc1ccc2nc(C)cc(SCC(=O)N/N=C/c3cccc4ccccc34)c2c1	XBP1 UPR activ 80 | XBP1 UPR conf 126
CC(C)CNc1nnnc2c1sc1nc(N3CCOCC3)c3c(c12)CCCC3	XBP1 UPR activ 55 | XBP1 UPR conf inactive
CCOC(=O)CC(=O)CSc1nc(-c2ccc3c(c2)OCO3)cc(C(F)(F)F)c1C#N	XBP1 UPR activ 38 | XBP1 UPR conf inactive
Cc1ccc(C(=O)Nc2cc(S(=O)(=O)N3CCOCC3)ccc2N2CCCC2)cc1	XBP1 UPR activ 35 | XBP1 UPR conf 38
O=c1cc(N2CCc3ccccc3C2)[nH]c(=O)n1Cc1ccc(F)cc1	XBP1 UPR activ 42 | XBP1 UPR conf inactive
COc1ccc(NC(=O)c2cc3c(=O)n(C)c4ccccc4c3n2C)cc1Cl	XBP1 UPR activ 32 | XBP1 UPR conf 72
CCOc1ccc2ccccc2c1C(=O)N1CCN(c2ccccc2)CC1	none
COc1ccc(/C=N/NC(=O)c2cc3c(OC)ccc(OC)c3[nH]2)cc1O	XBP1 UPR activ 32 | XBP1 UPR conf inactive
CC(C)CC(NC(=O)c1ccc(Cl)cc1)C(=O)OCC(=O)c1ccc2c(c1)NC(=O)CO2 (stereo unspecified)	XBP1 UPR activ 49 | XBP1 UPR conf 99
COc1ccc(OCC(=O)OCC(=O)NC2CCCCC2C)cc1 (stereo unspecified)	none
Cc1cccn2c(=O)nc(SCC(=O)NCc3ccc4c(c3)OCO4)nc12	none
CN1CCN(c2ccccc2NC(=O)c2ccc(-c3cccc(Cl)c3)o2)CC1	none
CN1CCN(CC(=O)Nc2ccc(OCc3ccccc3)cc2)CC1	none (no result: Beta2AR agonist)
Cc1c(C(=O)Nc2nccs2)oc2ccc(Br)cc12	XBP1 UPR activ 48 | XBP1 UPR conf 79
COCOc1cc(O)c(C(=O)/C=C/c2ccccc2)c(OCOC)c1	XBP1 UPR activ 40 | XBP1 UPR conf inactive
Clc1ccc(-c2ccc(-c3nn4c(-c5ccco5)nnc4s3)o2)cc1	XBP1 UPR activ 91 | XBP1 UPR conf inactive
O=C(Nc1cc(S(=O)(=O)N2CCOCC2)ccc1N1CCCC1)c1ccc(Cl)cc1	none (no result: T cell HTS)
